Results filed as inconclusive are left out.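 The calls were made as follows, unless noted: active = viability increase at or above a cutoff of the median across tested compounds plus 3 SD (cut at about 8.5% in these data, passing the limit was not always enough); inconclusive = some gains above the cutoff, reason not given; inactive = the rest.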
Key:
[1] = OD615 S. cerevisiae growth inhibition, permissive medium, pilot counter-assay, permissive growth control for S. cerevisiae lifespan shortening project (AID 705;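 active = growth inhibition above 25% in both replicates, a cutoff set 3 SD above the mean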); details: OD615, 24 h, at 10 µM, stronger effect = higher value
Outline: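 System: S. cerevisiae with engineered DeaD lifespan system / Measured by: absorbance (optical density) at 615 nm / Read-out: reduction in yeast growth (OD615) / Times: 4 h cell pre-growth, 24 h exposure at 30 °C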

[2] = Restrictive medium S. cerevisiae growth inhibition, OD615, pilot screen of yeast lifespan reduction project, restrictive growth control (AID 706;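 active = growth inhibition above a set limit, 3 SD over mean compound inhibition, in both replicates, cut at about 43% in these data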;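 also: modified DeaD lifespan yeast strain shifted to restrictive glucose medium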); details: OD615, 48 h, at 10 µM, stronger effect = higher value
Outline: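 System: Engineered S. cerevisiae DeaD strain | Buffer or medium: Glucose-based CSMM-D restrictive medium | Schedule: 4 h pre-incubation, 48 h exposure at 30 °C | Technique: Optical density at 615 nm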

[3] = viability gain of MRP-1-high H69AR cells under doxorubicin, pilot screen, MRP-1 activator project, CellTiter-Glo, duplicate (AID 807); details: H69AR viability with doxorubicin, CellTiter-Glo luminescence; at 10 µM; stronger effect = higher value;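 also: compound pretreatment 18-22 h then 72 h combined with doxorubicin; 0% = doxorubicin alone and 100% = vehicle without doxorubicin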
[4] = growth suppression of beta-catenin knockout HCT116, pilot screen, human colon tumor cells (AID 823;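 active = cell viability at or below a set limit in both duplicate runs, the limit being the all-compound median minus 4 SD, cut at about 23% in these data, passing the limit was not always enough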;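 also: 0% = wells killed by 20 µM Hyamine and 100% = untreated DMSO cell wells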); details: CellTiter-Glo, 60 h, at 10 µM, stronger effect = lower value
[5] = growth suppression of PTEN-deleted HCT116, pilot screen, cell-based, HCT116 clonal line, CellTiter-Glo (AID 824;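 active = viability at or below 27.92% in each of two runs, the all-compound median minus 4 SD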;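 also: 0% = 20 µM Hyamine control and 100% = vehicle cell control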); details: 60 h, at 10 µM, stronger effect = lower value
[6] = inhibitors of the yeast RAM network, pilot screen, dse1pr::URA3 reporter, 5-FOA selection (AID 869;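 active = inhibition over a set limit, the all-compound mean plus 3 SD, in both replicate runs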;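 also: 0% = DMSO wells with no growth and 100% = 10 µM 1-NA-PP1 with full growth; RAM network block rescues cells from 5-FOA so hits raise OD615 growth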); details: S. cerevisiae dse1pr::URA3 5-FOA growth, OD615, 2 d; at 10 µM; stronger effect = higher value; strain carries analog-sensitive mutant Cbk1 kinase
[7] = RAM signaling pathway blockade in yeast – S. cerevisiae, Pdr1DBD-CYC8 efflux-inhibited sensitized strain, primary screen (AID 1298;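 active = RAM network inhibition above 8.4% in each of two replicates, 3 SD over the compound average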;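 also: 0% = DMSO untreated cells without growth and 100% = 10 µM 1-NA-PP1 full growth; higher means more yeast growth rescued from 5-FOA killing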); details: S. cerevisiae cbk1-as DSE1-URA3 strain, 5-FOA growth OD615, 2 d; at 50 µM; stronger effect = higher value

O=C1c2ccccc2-c2ncnc3c(N4CCOCC4)cc(N4CCOCC4)c1c23
inactive: growth inhibition [1] -12.8% | growth inhibition [2] -3.37% | viability increase [3] -7.53% | viability [4] 79.2% | viability [5] 80.9% | inhibition [6] -0.74% | RAM network inhibition [7] -1.52%

O=C(Cn1cnc2c(cnn2-c2ccccc2)c1=O)c1ccc(Cl)cc1
inactive: growth inhibition [1] -3.83% | growth inhibition [2] -12.3% | viability increase [3] 1.75% | viability [4] 94.3% | viability [5] 90.2% | inhibition [6] 0.5% | RAM network inhibition [7] 3.34%

Cn1c(SCc2nc(-c3ccc(Cl)cc3)no2)nnc1-c1ccco1
inactive: growth inhibition [1] -8.54% | growth inhibition [2] -0.675% | viability increase [3] -2.85% | viability [4] 90.6% | viability [5] 85.6% | inhibition [6] 2.02% | RAM network inhibition [7] 6.31%

O=c1c(N2CCOCC2)nsnc1N1CCOCC1
inactive: growth inhibition [1] 8.28% | growth inhibition [2] -6.26% | viability increase [3] -1.68% | viability [4] 106% | viability [5] 95.8% | inhibition [6] 0.59% | RAM network inhibition [7] -2%

CC(=O)c1ccc(NC(=O)C2CCC(C)(C(=O)O)C2(C)C)cc1 (stereo not given)
inactive: growth inhibition [1] -7.29% | growth inhibition [2] -11.9% | viability increase [3] -0.27% | viability [4] 97.9% | viability [5] 106% | inhibition [6] 2.73% | RAM network inhibition [7] 3.04%

Cc1cc(C)nc(N(C#N)Cc2ccccc2Cl)n1
inactive: growth inhibition [1] -8.69% | growth inhibition [2] 4.5% | viability increase [3] -3.71% | viability [4] 99.7% | viability [5] 95.5% | inhibition [6] 1.48% | RAM network inhibition [7] -0.21%

CN(CC(=O)N1CCc2ccccc21)S(=O)(=O)c1cccc2cccnc12
inactive: growth inhibition [1] -0.355% | growth inhibition [2] -2.55% | viability increase [3] -3.47% | viability [4] 93.9% | viability [5] 90.8% | inhibition [6] 1.47% | RAM network inhibition [7] 8.8%

COc1ccc(Br)cc1S(=O)(=O)N(CC(=O)N1CCOCC1)c1ccccc1
inactive: growth inhibition [1] -2.82% | growth inhibition [2] -7.74% | viability increase [3] -2.08% | viability [4] 98.1% | viability [5] 98.6% | inhibition [6] 2.6% | RAM network inhibition [7] 3.62%

CCc1nccn1S(=O)(=O)c1ccc(OC)c(OC)c1
inactive: growth inhibition [1] -17.4% | growth inhibition [2] -10% | viability increase [3] -0.29% | viability [4] 100% | viability [5] 93.3% | inhibition [6] 1.67% | RAM network inhibition [7] 0.47%

COc1ccc(C)cc1S(=O)(=O)N1CCN(S(=O)(=O)c2cc(C)ccc2OC)C(C)C1 (stereo not given)
inactive: growth inhibition [1] -8.75% | growth inhibition [2] -8.42% | viability increase [3] -3.35% | viability [4] 88.7% | viability [5] 85.6% | inhibition [6] 2.99% | RAM network inhibition [7] 2.61%

O=C(NC1CCCCC1)c1ccc(Br)o1
inactive: growth inhibition [1] -5.84% | growth inhibition [2] -1.68% | viability increase [3] -1.9% | viability [4] 102% | viability [5] 102% | inhibition [6] 0.915% | RAM network inhibition [7] 3.82%

COCn1c(-c2cccc(Br)c2)nc2ccccc21
inactive: growth inhibition [1] -10.2% | growth inhibition [2] 3.42% | viability increase [3] -4.2% | viability [4] 85.2% | viability [5] 86.8% | inhibition [6] 1.17% | RAM network inhibition [7] 3.8%

Cc1ccc2oc(=O)n(CCOc3ccccc3Cl)c2c1
inactive: growth inhibition [1] 2.37% | growth inhibition [2] 0.755% | viability increase [3] 2.94% | viability [4] 88.5% | viability [5] 83.9% | inhibition [6] 0.955% | RAM network inhibition [7] 2.66%

Cc1ccc(-c2nc(CS(=O)(=O)CC(=O)N3CCc4ccccc4C3)c(C)o2)cc1
inactive: growth inhibition [1] -3.42% | growth inhibition [2] -1.55% | viability increase [3] -2.25% | viability [4] 67.4% | viability [5] 68.9% | inhibition [6] 0.555% | RAM network inhibition [7] 7.91%

COc1ccc(-c2nnc(NC(=O)C(C)C)s2)c(OC)c1
inactive: growth inhibition [1] -18.6% | growth inhibition [2] -10.3% | viability increase [3] -2.16% | viability [4] 96% | viability [5] 88.8% | inhibition [6] 4.28% | RAM network inhibition [7] 9.53%

COc1ccc(-n2c(Cc3cc(=O)[nH]c(=O)[nH]3)nnc2SCC(=O)N2CCCC2)cc1
inactive: growth inhibition [1] -4.92% | growth inhibition [2] -0.375% | viability increase [3] 0.36% | viability [4] 101% | viability [5] 97.9% | inhibition [6] 0.805% | RAM network inhibition [7] 0.42%

CC12CCC(C(=O)N3CCCc4ccccc43)(CC1=O)C2(C)C (stereo not given)
inactive: growth inhibition [1] -15% | growth inhibition [2] -2.7% | viability increase [3] -0.39% | viability [4] 83.6% | viability [5] 87.6% | inhibition [6] 0.94% | RAM network inhibition [7] 0.93%

OCCOCCn1c(-c2ccccc2)nc(=S)c2c1CCCC2
inactive: growth inhibition [1] -3.65% | growth inhibition [2] 14.6% | viability increase [3] -0.07% | viability [4] 102% | viability [5] 106% | inhibition [6] 0.73% | RAM network inhibition [7] 6.53%

COc1ccc(C)cc1Nc1cc(C)nc2ncnn12
inactive: growth inhibition [1] -7.14% | growth inhibition [2] 0.405% | viability increase [3] -4.44% | viability [4] 95.1% | viability [5] 88.9% | inhibition [6] 1.28% | RAM network inhibition [7] -1.57%

CCc1cc2c(=O)c(-c3nc4ccccc4[nH]3)coc2c(CN2CCCC(C)C2)c1O (stereo not given)
inactive: growth inhibition [1] -3.79% | growth inhibition [2] 12.3% | viability increase [3] -0.47% | viability [4] 103% | viability [5] 92.8% | inhibition [6] -0.17% | RAM network inhibition [7] 0.56%

O=c1oc(-c2cc3ccccc3o2)nc2sc3c(c12)CCCC3
inactive: growth inhibition [1] -10.5% | growth inhibition [2] -6.6% | viability increase [3] 3.77% | viability [4] 74.4% | viability [5] 56.9% | inhibition [6] 2.1% | RAM network inhibition [7] 4.52%

CCCN1C(=O)c2cc(C(=O)NC3CCCC3)ccc2C1O (stereo not given)
inactive: growth inhibition [1] -10.3% | growth inhibition [2] -1.61% | viability increase [3] -2.46% | viability [4] 103% | viability [5] 95.5% | inhibition [6] 0.125% | RAM network inhibition [7] 9.43%

COc1ccc(-n2c(Cc3cccn3C)nnc2SCC(=O)Nc2ccc(C(C)=O)cc2)cc1
inactive: growth inhibition [1] 3.63% | growth inhibition [2] 17.8% | viability increase [3] -3.67% | viability [4] 99.4% | viability [5] 90.8% | inhibition [6] 1.6% | RAM network inhibition [7] 3.56%

Cc1sc2nc(NCCO)[nH]c(=O)c2c1C
inactive: growth inhibition [1] -15.5% | growth inhibition [2] -23.2% | viability increase [3] -2.72% | viability [4] 107% | viability [5] 97.2% | inhibition [6] 0.885% | RAM network inhibition [7] -1.79%

CC(/C=C/c1ccccc1)=N/O
inactive: growth inhibition [1] -2.33% | growth inhibition [2] 2.71% | viability increase [3] 0.26% | viability [4] 98.3% | viability [5] 106% | inhibition [6] -0.595% | RAM network inhibition [7] 4.55%
